Test results reported in the RNAGym collection of RNA variant scans (doi:10.1126/science.aae0568).
Fewer inactive variants are shown than the library holds.

B1: tRNA (parent)
chain: GUUCCGUUGGCGUAAUGGUAACGCGUCUCCCUCCUAAGGAGAAGACUGCGGGUUCGAGUCCCGUACGGAACG

Variants of: B1
Experiment: yeast fitness relative to wild type (ratio to wild type); higher = fitter; tRNA-Arg(CCU), competitive growth, 37 C, YPD
In short: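 Changes in genotype frequencies gave Darwinian fitness relative to wild type. Frequencies were read by 100-nucleotide paired-end sequencing of gene amplicons before and after pooled Saccharomyces cerevisiae strains, carrying tRNA-Arg(CCU) gene variants at the native locus, were competed in YPD at 37°C for 24 hours in six replicates. A genotype was kept only with ≥ 100 starting reads, and estimates < 0.5 were set to 0.5.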

Row | Variant | yeast fitness
1 | GUUCCGUUGGCGUAAUGGAAACGCGUCUCCCUCCUAAGGAGAUGACUGCGGGUUCGAGUCCCGUACGGAACG [U19A A43U] | 1
2 | GUUCCGUUGGCGUAAUGGUAACGUGUCUCCCUCCUAAGGAGACGACUGCGGGUUCGAGUCCCGUACGGAUCG [C24U A43C A70U] | 0.59
3 | GUUCCGUUGGCGUAAUGGUAACGGGUCGGCCUCCGAAGGAGAAGACAGCGGGUUCGAGUCCCGUACGGAACG [C24G U28G C29G U35G U47A] | 0.606
4 | GUUCCGUUGGCGUAAUGAUAAGGCGUGUCCCUCCUAAGGAGAAGACUGUGGGUUCGAAUCCCGUACGGAACG [G18A C22G C27G C49U G58A] | 0.608
5 | GUUCCGUUGGCGUAAUGGUAGCGCGUCUCCCUCCUGAGGAGAAGACUGCGGGUUCGAGUCCCGUCCGGAACG [A21G A36G A65C] | 0.664
6 | GUUCCGUUGGCGUAAUGGUCACGCGUCUCUCUCCUAAGGAGAAGACUGCGGGUUCGAGUCACGUACGGAACG [A20C C30U C61A] | ≤ 0.5
7 | GUUCCGUUGGCGUAAUGGUAACGCGUCUCUUUCCUAAGGAGAAGACUGCGGGUUCGAGUCCCGUACGGACCG [C30U C31U A70C] | 0.784
8 | GUUCCGUUGGCGUAAUGGUAACGCGUCUCCCUCCAAAGGAGAAGAAUGCGGGUUAGAGUCCCGUACGGUACG [U35A C46A C55A A69U] | ≤ 0.5
9 | GUUCCGUUGGCGUAAUGGUAACGCGUCUCUCUCCUAAGGAGAAGACUGCGGGUUCGAAUCGCGUACGCAUCG [C30U G58A C61G G68C A70U] | ≤ 0.5
10 | GUUCCGUUGGCGUAAAGGUAACGCGUCUCCCUCCUAUGGAGAAGACUGCGGGUUCAAGUCCAGUACGGGACG [U16A A37U G56A C62A A69G] | ≤ 0.5
11 | GUUCCGUUGGCGUAAUGGUAACGCAUCUCCCUCCUAAGGAGAAGGUUGCGGGUUCGAGUCCCGUACGGAACG [G25A A45G C46U] | 0.731
12 | GUUCCGUUGGCGUAAUGGUAACGCGUAUCCUUCCUAAGGAGAUGACUGCGGGUUCGAGUCCCGUACGGAACG [C27A C31U A43U] | 0.961
13 | GUUCCGUUGGCGUAAUGGUCACGCGUCUCCCUCUUAAGGAGAAGACUGCGGGUUCGAGUCCCGUAUGGAACG [A20C C34U C66U] | 0.543
14 | GUUCCGUUGGUGUAAUGGUAACGCGUCUCCCUCCUAAGGAGAAGACUGGGGGUUCGAGUCCCGUACGGAACG [C11U C49G] | 0.892
15 | GUUCCGUUGGCGUACUGGAAACGCGUCUCCCUCCUAAGGAGAAGACUACGGGUUCGAGUCCGGCACGGAACG [A15C U19A G48A C62G U64C] | ≤ 0.5
16 | GUUCCGAUGGUGUAAUGGUAACGCGUCUCUCUCCUAAGGAGAAGACUGCGGGUUCGAGACCCGUACGGCACG [U7A C11U C30U U59A A69C] | ≤ 0.5
17 | GCUCAGUUGGCGUAAUGGUAACGCGUCUGCCUCCUAAGGAGAAGACUACGGGUUCGAGUCCCGUACGGUACG [U2C C5A C29G G48A A69U] | ≤ 0.5
18 | GUUCCGUUGGCGUAAUGGUAACGCGUUUCCCUCCUAAGGUGAAGACUGCGGGUUCGAGUCCCGUACGGAACG [C27U A40U] | 0.925
19 | GUUUCGUUGGCGUAAUGAUAAUGCGUCUCCCUCCUAAGGCGAAGACUGCGGGUUCGAGUCCCGUACGGAACG [C4U G18A C22U A40C] | ≤ 0.5

Row | Variant | yeast fitness
20 | GUUCCGUUGGCGUAAUGGUAACGCGUCUCCCUCCUAAGGAGAAGUCUGCGCGUUCGAGUCCCGUACGAAACG [A45U G51C G68A] | ≤ 0.5
21 | GUUCCGUUGGCGUAAUGGUAACGCGUCUCCCUCCUAAGGUGAAGACUGGGGGUUCGAGUCCCGUACGGAUCG [A40U C49G A70U] | 0.535
22 | GUUCCGUUGGCGUAAUGGUAACGCGUGUCCCUCCUAAGGAGAAGACUGCGGGUUCGAGUCCCGUACGGACCG [C27G A70C] | 0.786
23 | GUUCCGUCGGCGUAAUGGUAACGCGUCUCCCUCCUAAGGAGAAGACUGCGGGUUCGGGUCCCGUAUGGAACG [U8C A57G C66U] | 0.704
24 | GUUCCGUUAGCGUAAUGGUAACGCGUCUCCUUCCUAAGGCGAAGACUGCGGGUUCGAGUCCCGUAAGGAACG [G9A C31U A40C C66A] | ≤ 0.5
25 | GUUCGGUUGGCGUAAUGGUAACGCGUCCCCGUCCUAAGGAGAAGACUGCGGGUUCGAGUCCUGUACGGAACG [C5G U28C C31G C62U] | ≤ 0.5
26 | GUUCCGUUGGCGUAAUGGUAAUGCGUCUCUCUUCUAAGGAGAAGCCUGCGGGUUCGAGUCCCGUCCGGAACG [C22U C30U C33U A45C A65C] | ≤ 0.5
27 | GUUACGUUGGCGUAAUGGUAACGCGUCUCCCUCCUAAGGAGAAGAGUGCGGGUUCGAGUCCUGUACGGAACG [C4A C46G C62U] | 0.609
28 | GUUACGUUGGCGUGAUGGUAACGCGUCUCGCUCCUAAGGAGAAGGCUGCGGGUUCGAGUCCCGUACGGAACG [C4A A14G C30G A45G] | 0.758
29 | GUUCCGUUGGCGUAAUGGUAACGCGACUCCCUCCUAAGGAGGAGACUCCGGGUUCGAGUCCGGUACGGAACG [U26A A42G G48C C62G] | ≤ 0.5
30 | GUUCCGUUGGCGUAAUGGUAACACGUCUCCCUCCUAAGGAGAAGACUGCGAGUUCGAGUCCCGUAUGGAACG [G23A G51A C66U] | ≤ 0.5
31 | GUUCCGUUGGCGUAAUGGUAACGCGUCACCCUCCUAAGGAGAAGACUGCGGCUUCGAGUCCCGUACGGAACG [U28A G52C] | ≤ 0.5
32 | GUUCCGUUGGCGUAAUGGUAAUGCGUCUCGCUCCUAAGGAGAAGACUGCGGGUUCGUGUCCCGUACGGAACG [C22U C30G A57U] | ≤ 0.5
33 | GUUCCGUUGGCGUAAUGGUAACGCGUCUCCUUCCUAAGGAGAAGACUGCGGGAUCGAGACCCGUACGGAACG [C31U U53A U59A] | ≤ 0.5
34 | GUUCUGUUGGCGUAAUGGCAACGCGUCUCCCUCCUAAGGAGAAGACUGCGGGUUCGAGUCCCGUAGGGAACG [C5U U19C C66G] | 0.606
35 | GUUCCGUUGGCGUAAUGGUAACGCGUCGCCCUCCUAAGGAGAAGCCUGCGGGUUCGAGUCCCGUACGGAACG [U28G A45C] | 0.655
36 | GUUCCGUUGGCGUAAUGGUAGAGCGUCUCCCUCCUAAGGAGAAGACUGCGGGUUCGAGUCCUGUAAGGAACG [A21G C22A C62U C66A] | ≤ 0.5
37 | GUUCCGUUGGCGUGAUGGUAACGCGUCUCCCUCCUAAGGAGAAGACUGCGGGUUCGAGACCCGUACGGAACG [A14G U59A] | 0.894
38 | GUUCCGUUGGCGUAAUGGUAACGCGUCUCUCUCCUAAGGAGAAGACUGCGGGUUCGAGUACCGUACGGAACG [C30U C60A] | 0.593
